{"source": "ChEMBL document CHEMBL5331102", "about": "“Novel S1R agonists counteracting NMDA excitotoxicity and oxidative stress: A step forward in the discovery of neuroprotective agents” (Eur J Med Chem, 2023)", "key": {"[1]": {"target": "T1, Sigma non-opioid intracellular receptor 1 (Homo sapiens, UniProt Q99720)", "T1 sequence (Q99720 whole entry)": "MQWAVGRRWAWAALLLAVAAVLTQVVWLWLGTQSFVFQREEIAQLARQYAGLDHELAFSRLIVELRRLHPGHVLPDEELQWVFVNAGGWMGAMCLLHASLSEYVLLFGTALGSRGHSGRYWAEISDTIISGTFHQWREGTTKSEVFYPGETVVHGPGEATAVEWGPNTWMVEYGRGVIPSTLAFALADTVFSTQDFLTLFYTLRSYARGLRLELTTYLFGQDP", "assay": "Binding affinity to sigma 1 receptor (unknown origin) assessed as inhibition constant", "method_in_brief": "(§1)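 Radioligand displacement at S1R with [3H](+)pentazocine (15 nM) and at S2R with [3H]DTG (25 nM); S2R assay includes 1 μM cold (+)pentazocine to mask S1R sites. Bound radioactivity counted by scintillation. IC50 and Hill slope from non-linear Hill fit of competition curves; Ki by Cheng–Prusoff using radioligand concentration and KD from Scatchard plot.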"}, "[2]": {"target": "Sigma intracellular receptor 2 (Homo sapiens, UniProt Q5BJF2)", "sequence (Q5BJF2 whole entry)": "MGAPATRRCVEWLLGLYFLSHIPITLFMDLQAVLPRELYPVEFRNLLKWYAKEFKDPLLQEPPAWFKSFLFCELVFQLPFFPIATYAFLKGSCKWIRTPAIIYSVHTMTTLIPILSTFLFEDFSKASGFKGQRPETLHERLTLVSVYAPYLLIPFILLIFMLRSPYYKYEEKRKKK", "assay": "Binding affinity to sigma 2 receptor (unknown origin) assessed as inhibition constant", "method_in_brief": "as §1"}, "[3]": {"assay": "Selectivity index, ratio of Ki for sigma 2 receptor (unknown origin) to Ki for sigma 1 receptor (unknown origin)"}, "[4]": {"target": "T1, Sigma non-opioid intracellular receptor 1", "assay": "Displacement of [3H]-(+)-pentazocine from sigma 1 receptor (unknown origin) at 25 nM by scintillation counting analysis", "details": "filed as agonist", "method_in_brief": "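Single-concentration screen at 25 nM test compound against [3H](+)pentazocine (15 nM) at S1R; scintillation counting; result given as % inhibition of control specific binding, i.e. 100 minus measured/control specific binding ×100.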"}, "[5]": {"target": "Glutamate [NMDA] receptor (Homo sapiens) (UniProt Q05586+Q12879+Q13224+O15399+O60391+Q14957+Q8TCU5)", "assay": "Displacement of [3H]CGP39653 from human NMDAR at 25 nM by scintillation counting analysis", "assay_type": "protein-complex assay", "method_in_brief": "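NMDA receptor binding with [3H]CGP39653 (5 nM) as radioligand, test compound at 25 nM; displacement read by scintillation counting and reported as % inhibition of control specific binding.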"}, "SH-SY5Y [6]": {"test_system": "SH-SY5Y", "assay": "Neuroprotective activity in human SH-SY5Y cells assessed as prevention of NMDA induced cytotoxicity by measuring cell viability at 0.1 to 0.5 uM incubated for 24 hrs in presence of NMDA by MTT assay", "assay_type": "functional, cell-based", "details": "dose 0.1-0.5 µM", "method_in_brief": "(§2)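 SH-SY5Y cells (~7000/well) co-incubated 24 h at 37 °C in 2% FBS medium with toxic stimulus (NMDA 250 μM or oligomycin 2.5 μM) plus compound at 0.1–5 μM. Viability by MTT, expressed as % of control.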"}, "SH-SY5Y [7]": {"test_system": "SH-SY5Y", "assay": "Neuroprotective activity in human SH-SY5Y cells assessed as prevention of NMDA induced cytotoxicity by measuring cell viability at 1 to 5 uM incubated for 24 hrs in presence of NMDA by MTT assay", "assay_type": "functional, cell-based", "details": "dose 1-5 µM", "method_in_brief": "as §2"}, "[8]": {"assay": "Cytotoxicity against human SH-SY5Y cells assessed as reduction in cell viability incubated for 72 hrs by MTT assay", "assay_type": "toxicity, cell-based", "method_in_brief": "(§3)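 SH-SY5Y cells kept in DMEM/10% FBS, 2 mM glutamine, 37 °C, 5% CO2; ~7000 cells/well, after 1 day given compound (six concentrations, 0.1–100 μM; DMSO stocks 10 mM) in 2% FBS medium for 72 h. MTT (0.5% w/v, 2 h), formazan dissolved in DMSO, absorbance read; triplicates, % of untreated control.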"}, "SH-SY5Y [9]": {"test_system": "SH-SY5Y", "assay": "Cytotoxicity against human SH-SY5Y cells assessed as reduction in cell viability at 5 uM incubated for 72 hrs by MTT assay", "assay_type": "toxicity, cell-based", "method_in_brief": "as §3"}, "PC-12 [10]": {"test_system": "PC-12", "assay": "Neuroprotective activity in rat PC12 cells assessed as induction of NGF-mediated neurite outgrowth at 0.5 uM by neurite outgrowth assay (Rvb=26 +/- 4%)", "assay_type": "functional", "method_in_brief": "(§4)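 PC12 cells stimulated with NGF (2.5 nM) and treated with compound up to 5 μM, alone or after pre-treatment with S1R antagonist NE-100 (3 μM); read-out is percentage of cells bearing neurite sprouts; mean ± SEM of three independent experiments.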"}, "PC-12 [11]": {"test_system": "PC-12", "assay": "Neuroprotective activity in rat PC12 cells assessed as induction of NGF-mediated neurite outgrowth at 0.5 uM in presence of NE-100 by neurite outgrowth assay", "assay_type": "functional, cell-based", "method_in_brief": "as §4"}}, "note": "pKi: −log10 of the molar value. Activity calls are given as the source filed them. No cut-off for these calls is given here."}
{"smiles": "CN(C)CC1CCOC1(c1ccccc1)c1ccccc1", "note": "(configuration not stated) [BLARCAMESINE]", "values": [{"measurement": "pKi", "setting": "[1]", "result": 8.20}]}
{"smiles": "c1ccc(CN2CCN(CC3CSC4(CCCCC4)O3)CC2)cc1", "note": "(configuration not stated)", "values": [{"measurement": "pKi", "setting": "[1]", "result": 8.89}, {"measurement": "pKi", "setting": "[2]", "result": 7.04}, {"measurement": "Ratio Ki", "setting": "[3]", "result": 70}]}
{"smiles": "c1ccc(CN2CCN(CC3CSCS3)CC2)cc1", "note": "(configuration not stated)", "values": [{"measurement": "Ratio Ki", "setting": "[3]", "result": 43}]}
{"smiles": "c1ccc(CN2CCN(CCCOC3CCCCC3)CC2)cc1", "values": [{"measurement": "Activity", "setting": "[4]", "result": "> 95", "unit": "%"}, {"measurement": "Activity", "setting": "[5]", "result": "< 11.9", "unit": "%"}]}
{"smiles": "c1ccc(CN2CCN(CC3COC4(CCCCC4)O3)CC2)cc1", "note": "(configuration not stated)", "values": [{"measurement": "pKi", "setting": "[1]", "result": 9.13}, {"measurement": "pKi", "setting": "[2]", "result": 7.46}, {"measurement": "Ratio Ki", "setting": "[3]", "result": 47}]}
{"smiles": "CC12CC3CC(C)(C1)CC(N)(C3)C2", "note": "[MEMANTINE]", "values": [{"measurement": "Activity", "setting": "SH-SY5Y [6]", "result": "Active"}, {"measurement": "Activity", "setting": "SH-SY5Y [7]", "result": "inactive"}, {"measurement": "CC50 at 72 h", "setting": "[8]", "result": 98000, "unit": "nM"}, {"measurement": "Activity", "setting": "SH-SY5Y [9]", "result": 70, "unit": "%"}]}
{"smiles": "COc1ccc(CCN2CCN(CCCc3ccccc3)CC2)cc1OC", "note": "[[11C]SA4503]", "values": [{"measurement": "pKi", "setting": "[2]", "result": 7.20}]}
{"smiles": "CC1(C)SCC(CN2CCC(Cc3ccccc3)CC2)S1", "note": "(configuration not stated)", "values": [{"measurement": "pKi", "setting": "[1]", "result": 9.30}, {"measurement": "pKi", "setting": "[2]", "result": 7.92}, {"measurement": "Ratio Ki", "setting": "[3]", "result": 24}]}
{"smiles": "c1ccc(CC2CCN(CC3CSC4(CCCCC4)S3)CC2)cc1", "note": "(configuration not stated)", "values": [{"measurement": "pKi", "setting": "[1]", "result": 7.92}, {"measurement": "pKi", "setting": "[2]", "result": 8.30}, {"measurement": "Ratio Ki", "setting": "[3]", "result": 0.4}]}
{"smiles": "c1ccc(CN2CCN(CCCSC3CCCCC3)CC2)cc1", "values": [{"measurement": "Activity", "setting": "[4]", "result": "> 95", "unit": "%"}, {"measurement": "Activity", "setting": "[5]", "result": "< 11.9", "unit": "%"}]}
{"smiles": "C[C@H](CCN1CCCCC1)c1ccc(-c2ccccc2)cc1", "values": [{"measurement": "Activity", "setting": "PC-12 [10]", "result": 36, "unit": "%"}, {"measurement": "Activity", "setting": "PC-12 [11]", "result": "inactive"}]}
{"smiles": "c1ccc(CN2CCN(CCSc3ccccc3)CC2)cc1", "values": [{"measurement": "Activity", "setting": "[4]", "result": "> 95", "unit": "%"}, {"measurement": "Activity", "setting": "[5]", "result": "< 11.9", "unit": "%"}]}
